Screening results as filed in PubChem.
Rows were chosen to be rich in hits. Some 2.2% of all compounds tested hit in one or more screens of this group.
E-sel inducer: E-selectin induction on HUVECs; HUVEC E-selectin immunofluorescence imaging; normalized: neutral wells 0, TNF-alpha wells 100; P16581; 0.37% of 260,000 active; activation, % at 7.58 µM;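 active = mean E-selectin-positive cell signal at least 10% of the positive control, reached in at least 60% of replicates, without over 20% cell loss; inconclusive = no rule given, readout overlaps actives, possibly toxicity-flagged; inactive = the rest, including those meeting only one limit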
Target sequence (P16581 whole entry, looked up): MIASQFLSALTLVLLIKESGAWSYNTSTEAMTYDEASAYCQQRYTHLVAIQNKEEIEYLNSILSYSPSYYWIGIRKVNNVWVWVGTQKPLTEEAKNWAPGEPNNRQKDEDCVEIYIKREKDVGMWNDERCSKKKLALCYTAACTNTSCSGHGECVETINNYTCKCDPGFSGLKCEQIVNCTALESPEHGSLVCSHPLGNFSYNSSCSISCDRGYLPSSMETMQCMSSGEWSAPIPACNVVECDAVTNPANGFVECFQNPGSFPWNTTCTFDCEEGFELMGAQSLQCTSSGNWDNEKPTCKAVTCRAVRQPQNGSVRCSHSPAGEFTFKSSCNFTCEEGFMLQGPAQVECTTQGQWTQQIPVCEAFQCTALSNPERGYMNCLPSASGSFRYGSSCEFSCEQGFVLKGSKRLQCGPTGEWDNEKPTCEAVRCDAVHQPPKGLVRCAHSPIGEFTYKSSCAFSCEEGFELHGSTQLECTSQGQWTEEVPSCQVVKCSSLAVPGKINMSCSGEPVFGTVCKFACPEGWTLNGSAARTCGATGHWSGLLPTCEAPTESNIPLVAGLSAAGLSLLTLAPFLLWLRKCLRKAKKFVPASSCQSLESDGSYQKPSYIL
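Material: HUVEC primary endothelial cells; Amount: 3,000 cells per well; Dosing: single concentration; Medium: EGM-2 growth medium on 0.1% gelatin-coated wells; Read-out basis: percent E-selectin-positive cells; Signal: immunofluorescence imaging; Control set: TNF-alpha, DMSO.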
DENV2 CPE rescue: DENV2-induced cell death inhibition. AID 651640. DENV2-infected cells, cytopathic effect rescue, plate reader. CPE inhibition, % at 9.99 µM. 1.7% of 350,000 active; in the data active = CPE inhibition above about 20%, passing the limit was not always enough; inconclusive = no clear call, values can overlap the other calls; tested in BHK-21 cells;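 note: 0% = median of neutral control wells and 100% = median of positive control wells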
C2C12 statin: suppressors of simvastatin-induced myotoxicity in C2C12 myotubes; ATP luminescence, 48 h; scaled: DMSO 0, geranylgeraniol control 100; rescue of ATP level, % at 7.49 µM; 0.78% of 330,000 active; AID 602340;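 active = mean ATP rescue above about 67%, or every replicate alone reaching that limit, limit read from the data, passing the limit was not always enough; inconclusive = no clear call, values can overlap the other calls; inactive = mean under the limit and some replicate under it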;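 note: myotubes were challenged with 10 µM simvastatin during compound exposure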
* marks the source's active call; other numbers are inactive results; ? = inconclusive; nt = no result shown.

SMILES | E-sel inducer | DENV2 CPE rescue | C2C12 statin
CC(C)NC(=O)Nc1ccc2c(c1)CC(=O)N([C@H](C)CO)C[C@@H](C)[C@H](CN(C)S(=O)(=O)c1ccc(F)cc1)O2 | -3 | nt | 3
C[C@@H]1CN([C@@H](C)CO)S(=O)(=O)c2ccc(C#CCN(C)C)cc2O[C@H]1CN(C)C | 0 | ? | 2
O=C(Nc1ccc2oc(-c3ccncc3)nc2c1)c1ccc([N+](=O)[O-])o1 | nt | -3 | 145*
C[C@H]1CN([C@@H](C)CO)C(=O)c2cccc(NC(=O)C3CC3)c2O[C@@H]1CN(C)S(=O)(=O)c1cccs1 | 0 | 10 | -11
Cc1noc(C)c1NC(=O)Nc1ccc2c(c1)C(=O)N([C@@H](C)CO)C[C@@H](C)[C@@H](CN(C)Cc1ccc3c(c1)OCO3)OCCCC[C@H](C)O2 | 0 | 11 | nt
C[C@H](CO)N1C[C@H](C)[C@H](CN(C)Cc2ccc(C(=O)O)cc2)Oc2c(NC(=O)C3CCCCC3)cccc2C1=O | 1 | -8 | 16
C[C@@H]1CN([C@@H](C)CO)C(=O)c2cc(C3=CCCC3)cnc2O[C@H]1CN(C)C(=O)Nc1ccc(C(F)(F)F)cc1 | 0 | 11 | 6
COC(=O)c1ccc2nc3c(cc2c1)[C@@H]1CCN2C(=O)CCC[C@H](C3)[C@H]12 | nt | -12 | 19
CCCNC(=O)[C@H]1[C@H](CO)[C@H]2Cn3c(ccc(-c4cccnc4)c3=O)[C@H]2N1C(=O)c1ccccc1F | 0 | -1 | -8
CC(C)CN(C(=O)CSc1nc2ccccc2[nH]1)c1c(N)n(Cc2ccccc2)c(=O)[nH]c1=O | 0 | -6 | 3
C[C@@H]1CN([C@@H](C)CO)C(=O)c2cc(C#CCN(C)C)cnc2O[C@@H]1CN(C)Cc1ccc(C(=O)O)cc1 | 0 | -2 | -6
Cc1cccnc1C(NC(=O)C1CCN(CCCc2ccccc2)CC1)c1ccc(Cl)cc1 (centres undefined) | 0 | 20* | -10
O=C(NCC(F)(F)F)[C@@H]1[C@@H](CO)[C@@H]2Cn3c(cccc3=O)[C@H]1N2CC1CCOCC1 | 0 | 1 | 4
CO[C@H]1CN(C)C(=O)c2ccc(NC(=O)C3CCC3)cc2OC[C@H](C)N(Cc2ccncc2)C[C@@H]1C | 0 | 0 | -3
O=C(NCc1cccnc1)C1CC(=O)N(CCc2ccccc2)C1 (centres undefined) | 0 | ? | 133*
C[C@@H]1CN([C@H](C)CO)C(=O)c2cc(C3=CCCCC3)cnc2O[C@@H]1CN(C)C(=O)Nc1ccc(F)cc1 | 0 | 34* | ?
CC=Cc1ccc2n(c1=O)C[C@@H]1[C@@H](CO)[C@H](C(=O)N[C@H](C)c3ccccc3)[C@H]2N1CC (mixture of isomers) | 1 | 5 | 19
Cc1noc(C)c1S(=O)(=O)Nc1ccc2c(c1)CC(=O)N([C@H](C)CO)C[C@H](C)[C@H](CN(C)Cc1ccccc1)O2 | 1 | -7 | -2
O=C(C1CCOCC1)N1CC(=O)N2[C@H](CO)[C@@H](c3ccc(-c4ccccc4F)cc3)[C@@H]2C1 | 0 | -4 | nt
CO[C@@H]1CN(C)C(=O)c2cc(NC(=O)Nc3ccccc3)ccc2OC[C@@H](C)N(CC2CC2)C[C@H]1C | 0 | -1 | -13
COc1cccc(C2=CC(=O)C(C(C)(C)C)N2C(C)(C)C)c1 (centres undefined) | 0 | 41* | 4
CC(=O)c1c(C)[nH]c(C(=O)CSc2nnc(C3CCCCC3)n2N)c1C | nt | nt | 122*
COc1ccc(S(=O)(=O)Nc2ccc3c(c2)C(=O)N([C@@H](C)CO)C[C@@H](C)[C@H](CN(C)C(=O)c2ccccc2)OCCCC[C@@H](C)O3)cc1 | 0 | 6 | 113*
CN(C)c1ccc(-c2cc3ccccc3c(=O)o2)cc1 | nt | 114* | 7
O=C(NCc1ccc(F)cc1)[C@@H]1N[C@@H]2c3ccc(-c4ccccc4)c(=O)n3C[C@@H]2[C@H]1CO | 0 | -11 | 1
SMILES | E-sel inducer | DENV2 CPE rescue | C2C12 statin
C[C@H]1CN([C@@H](C)CO)C(=O)c2cc(NC(=O)Cc3cn(C)c4ccccc34)ccc2O[C@@H]1CN(C)CC1CC1 | 0 | -2 | nt
O=C(C[C@@H]1C=C[C@H](NC(=O)C2CC2)[C@H](CO)O1)NCc1ccncc1 | 0 | -6 | -3
Cc1ccccc1Cn1c(=O)n(CCCC(=O)NCc2ccco2)c(=O)c2ccccc21 | nt | nt | 62
CCNC(=S)N1CCC(C(=O)c2ccc(Cl)cc2)CC1 | 2 | 3 | -1
Cc1cc(S(=O)(=O)NC(=O)[C@H]2O[C@@H](n3ccc(=O)[nH]c3=O)[C@H](O)[C@@H]2O)ccc1Br | 0 | 20* | nt
C[C@H]1CN([C@@H](C)CO)C(=O)Cc2cc(NS(=O)(=O)c3ccc(Cl)cc3)ccc2O[C@H]1CN(C)Cc1ccc(Cl)c(Cl)c1 | 0 | 8 | 29
N#CCCn1cc(C(=O)CN2C(=O)NC3(CCc4ccccc43)C2=O)c2ccccc21 (centres undefined) | nt | 34* | 3
CC(C)(C)OC(=O)COc1cccc(C(=O)CCN2CCOCC2)c1 | nt | -4 | nt
CCS(=O)(=O)N1CC2(CN(Cc3ccccc3F)[C@@H](CO)c3[nH]c4cc(OC)ccc4c32)C1 | 0 | 20* | nt
CC(C)(O)C#Cc1ccc([C@H]2[C@@H](CO)N3CCCCN(C(=O)c4ccc(F)cc4)C[C@H]23)cc1 | 0 | 19 | nt
COc1ccc2c3c(n(C)c2c1)[C@@H](CO)N(S(C)(=O)=O)CC31CCN(C(=O)C2CC2)CC1 | 0 | 7 | nt
Oc1ccccc1/C=N/c1c(-c2ccco2)nc2ccccn12 | nt | nt | 102*
O=C(C[C@@H]1CC[C@@H]2[C@H](COC[C@@H](O)CN2CCC(F)(F)F)O1)NCC1CCCCC1 | 0 | 0 | 8
CC(=O)/C(C#N)=C1\NC(=O)C(Cc2cc(Cl)ccc2Cl)S1 (centres undefined) | 0 | 57* | nt
Cn1cnc(S(=O)(=O)N2C[C@H](O)COC[C@H]3O[C@H](CC(=O)NC4CCCC4)CC[C@@H]32)c1 | 0 | 20 | -7
CCCCCC(=O)NC(=S)Nc1cccc(C(C)=O)c1 | nt | -1 | -7
C[C@H]1CN([C@@H](C)CO)C(=O)c2cccc(NS(=O)(=O)c3ccccc3)c2O[C@H]1CN(C)Cc1ccc(C(=O)O)cc1 | 0 | -1 | -13
O=C(c1cccc2ccccc12)N1CCN(c2ccc([N+](=O)[O-])c(NCc3ccco3)c2)CC1 | nt | -1 | nt
COc1ccc(NS(=O)(=O)c2ccc3c(c2)CCCN3C(C)=O)cc1 | 121* | -5 | 18
O=C(NCc1ccco1)C(c1ccccc1)N(C(=O)Cc1cccs1)c1ccccc1 (centres undefined) | nt | nt | 125*
CCCNC(=O)Nc1ccc2c(c1)C(=O)N(C)C[C@@H](OC)[C@@H](C)CN(CCC(F)(F)F)[C@H](C)CO2 | 0 | nt | 4
CCOC(=O)N1CCN(c2c(N3CCN(C(=O)OCC)CC3)c(=O)c2=O)CC1 | 8 | 0 | 4
